The RNAGym collection of RNA variant scans (doi:10.1002/anie.201605470)

B1: Osa-1-4 twister ribozyme (parent)
chain: CCGCCUAACACUGCCAAUGCCGGUCCCAAGCCCGGAUAAAAGUGGAGGGGGCGG

Variants of: B1
Assay: self-cleavage, relative activity (ratio to wild type); higher = more cleavage; co-transcriptional
Summary of the method: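 Relative activity is the fraction cleaved divided by that of the wild-type ribozyme. The library came from a DNA template for a 54-nucleotide Oryza sativa twister ribozyme, doped at the 48 positions downstream of the cleavage site with 97 % wild-type base and 1 % of each other base. After 2 h of in vitro transcription at 37 °C with co-transcriptional self-cleavage, the RNA was reverse-transcribed with a template-switching oligonucleotide, amplified by PCR and deep-sequenced, and reads with or without upstream sequence gave the cleavage status.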

Compared with C15G C21G, C15G C21U is higher in self-cleavage: 0.05 for the first, 0.42 for the second.

First: C15G C21A
Second: C14U C26G
The self-cleavage of the first is higher: 0.11 for the first, 0.07 for the second.

Compared with C14U C26U, C14U C26A is lower in self-cleavage: 0.11 for the first, 0.03 for the second.

First: C14U G49C
Second: C14U G49U
The self-cleavage of the first is lower: 0.05 for the first, 0.06 for the second.

First: C14U G49A
Second: C15A G13A
The self-cleavage of the first is higher: 0.05 for the first, 0.04 for the second.

Going from C15A G13C to C15A G13U, the self-cleavage falls from 0.04 to 0.02.

Going from C14U G23U to C14U G23A, the self-cleavage rises from 0.03 to 0.06.

Compared with C14U G23C, C15G G30C is lower in self-cleavage: 0.04 for the first, 0.03 for the second.

First: C15G G30U
Second: C15G G30A
The self-cleavage of the first is higher: 0.06 for the first, 0.03 for the second.

Going from C15G C32U to C15G C32A, the self-cleavage falls from 0.07 to 0.05.

Compared with C15G C32G, C15G G44U is higher in self-cleavage: 0.12 for the first, 0.17 for the second.

Going from C15G G44A to C15G G44C, the self-cleavage rises from 0.12 to 0.19.

Compared with C14U G53C, C14U G53U is higher in self-cleavage: 0.05 for the first, 0.09 for the second.

Compared with C14U G53A, C14U G35U is higher in self-cleavage: 0.11 for the first, 0.21 for the second.

First: C14U G35A
Second: C14U G35C
The self-cleavage of the first is higher: 0.43 for the first, 0.07 for the second.

Compared with C14U C21U, C14U C21A is lower in self-cleavage: 0.39 for the first, 0.12 for the second.

Going from C14U C21G to C15A G45A, the self-cleavage falls from 0.06 to 0.05.

C15A G45U and C15A G45C are the same in self-cleavage: 0.04 for the first, 0.04 for the second.

Compared with C15A G50U, C15A G50A is higher in self-cleavage: 0.23 for the first, 0.38 for the second.

Going from C15A G50C to C14U G50A, the self-cleavage rises from 0.14 to 0.35.

Compared with C14U G50C, C14U G50U is higher in self-cleavage: 0.1 for the first, 0.18 for the second.

Going from C15G G51U to C15G G51C, the self-cleavage falls from 0.08 to 0.07.

First: C15G G51A
Second: C15U C25A
The self-cleavage of the first is higher: 0.13 for the first, 0.03 for the second.

Compared with C15U C25U, C15U C25G is lower in self-cleavage: 0.08 for the first, 0.04 for the second.

C15G C27A and C15G C27U are the same in self-cleavage: 0.08 for the first, 0.08 for the second.

Compared with C15G C27G, C15G G23C is lower in self-cleavage: 0.1 for the first, 0.07 for the second.

Compared with C15G G23A, C15G G23U is lower in self-cleavage: 0.14 for the first, 0.04 for the second.

Compared with C15A G34U, C15A G34C is lower in self-cleavage: 0.14 for the first, 0.11 for the second.

Compared with C15A G34A, C15A U12C is lower in self-cleavage: 0.23 for the first, 0.07 for the second.

Compared with C15A U12A, C15A U12G is higher in self-cleavage: 0.11 for the first, 0.15 for the second.

Compared with C15U C9G, C15U C9U is lower in self-cleavage: 0.14 for the first, 0.07 for the second.

Going from C15U C9A to C15A G53C, the self-cleavage rises from 0.05 to 0.06.

Going from C15A G53A to C15A G53U, the self-cleavage falls from 0.14 to 0.1.

Going from C15G U18C to C15G U18A, the self-cleavage falls from 0.54 to 0.48.

First: C15G U18G
Second: C15A C26A
The self-cleavage of the first is higher: 0.37 for the first, 0.05 for the second.

Compared with C15A C26U, C15A C26G is lower in self-cleavage: 0.12 for the first, 0.06 for the second.

Going from C15A G49C to C15A G49A, the self-cleavage rises from 0.04 to 0.05.

First: C15A G49U
Second: C14U C25G
The self-cleavage of the first is lower: 0.05 for the first, 0.06 for the second.

Going from C14U C25A to C14U C25U, the self-cleavage rises from 0.06 to 0.1.

Going from C15A G47C to C15A G47U, the self-cleavage rises from 0.04 to 0.06.

First: C15A G47A
Second: C15G U24G
The self-cleavage of the first is higher: 0.06 for the first, 0.02 for the second.

Compared with C15G U24C, C15G U24A is lower in self-cleavage: 0.09 for the first, 0.07 for the second.

First: C15U G13U
Second: C15U G13A
The self-cleavage of the first is lower: 0.02 for the first, 0.05 for the second.

First: C15U G13C
Second: C15U C26A
The self-cleavage of the first is higher: 0.02 for the first, 0.01 for the second.

Going from C15U C26G to C15U C26U, the self-cleavage rises from 0.06 to 0.08.

First: C14U G51A
Second: C14U G51U
The self-cleavage of the first is higher: 0.12 for the first, 0.05 for the second.

Going from C14U G51C to C15U C27U, the self-cleavage rises from 0.04 to 0.08.

Compared with C15U C27G, C15U C27A is higher in self-cleavage: 0.06 for the first, 0.07 for the second.

Going from C14U G42C to C14U G42U, the self-cleavage falls from 0.06 to 0.03.

First: C14U G42A
Second: C15G U12C
The self-cleavage of the first is lower: 0.09 for the first, 0.1 for the second.

Compared with C15G U12G, C15G U12A is lower in self-cleavage: 0.15 for the first, 0.13 for the second.

Compared with C15A G23A, C15A G23C is lower in self-cleavage: 0.08 for the first, 0.03 for the second.

Compared with C15A G23U, C14U U12A is higher in self-cleavage: 0.05 for the first, 0.09 for the second.

Going from C14U U12G to C14U U12C, the self-cleavage rises from 0.05 to 0.09.

Going from C15G C31G to C15G C31A, the self-cleavage falls from 0.12 to 0.03.

Compared with C15G C31U, C15A G22A is higher in self-cleavage: 0.09 for the first, 0.2 for the second.

First: C15A G22C
Second: C15A G22U
The self-cleavage of the first is lower: 0.03 for the first, 0.09 for the second.

Compared with C14U C15U, C14U C15G is lower in self-cleavage: 0.09 for the first, 0.07 for the second.

Going from C14U U37A to C14U U37G, the self-cleavage rises from 0.5 to 0.74.

First: C14U U37C
Second: C15A
The self-cleavage of the first is lower: 0.57 for the first, 0.61 for the second.

Going from C15G to C15U, the self-cleavage falls from 0.54 to 0.53.

Compared with C15U C20U, C15U C20G is lower in self-cleavage: 0.54 for the first, 0.05 for the second.

First: C15U C20A
Second: C15G C25A
The self-cleavage of the first is higher: 0.45 for the first, 0.05 for the second.

Compared with C15G C25U, C15G C25G is lower in self-cleavage: 0.12 for the first, 0.07 for the second.

Compared with C14U U18G, C14U U18C is lower in self-cleavage: 0.53 for the first, 0.51 for the second.

Compared with C14U U18A, C15G G53A is lower in self-cleavage: 0.5 for the first, 0.13 for the second.

Going from C15G G53U to C15G G53C, the self-cleavage falls from 0.13 to 0.05.

First: C15A C32A
Second: C15A C32G
The self-cleavage of the first is higher: 0.08 for the first, 0.07 for the second.

First: C15A C32U
Second: C15G C33U
The self-cleavage of the first is lower: 0.07 for the first, 0.11 for the second.

First: C15G C33A
Second: C15G C33G
The self-cleavage of the first is lower: 0.05 for the first, 0.06 for the second.

Going from C15A C20U to C15A C20G, the self-cleavage falls from 0.65 to 0.06.

First: C15A C20A
Second: C15U G19A
The self-cleavage of the first is lower: 0.52 for the first, 1.03 for the second.

Going from C15U G19C to C15U G19U, the self-cleavage rises from 0.12 to 0.46.

First: C15A U43G
Second: C15A U43C
The self-cleavage of the first is higher: 0.11 for the first, 0.1 for the second.

Going from C15A U43A to C15A C27U, the self-cleavage falls from 0.14 to 0.07.

Going from C15A C27G to C15A C27A, the self-cleavage rises from 0.04 to 0.16.

Going from C15A C21A to C15A C21G, the self-cleavage falls from 0.15 to 0.07.

Compared with C15A C21U, C14U G13A is lower in self-cleavage: 0.46 for the first, 0.03 for the second.

C14U G13U and C14U G13C are the same in self-cleavage: 0.02 for the first, 0.02 for the second.

Going from C14U G47U to C14U G47A, the self-cleavage rises from 0.06 to 0.07.

Going from C14U G47C to C15A C33A, the self-cleavage rises from 0.06 to 0.07.

Compared with C15A C33G, C15A C33U is higher in self-cleavage: 0.03 for the first, 0.09 for the second.

Compared with C14U G19U, C14U G19C is lower in self-cleavage: 0.05 for the first, 0.03 for the second.

C14U G19A showed a self-cleavage of 0.09.
